Bioassay records: PubChem BioAssay, Sanford-Burnham Center for Chemical Genomics
This is a sample that favours compounds with a hit; in the whole collection about 1.7% have one here.
DNMT1 inh: blocks human DNA methyltransferase DNMT1; P26358; DNMT1 molecular beacon, Hinp1I cleavage, fluorescence; inhibition (reported as % activation of signal), % at 10 µM; 360,000 compounds, 0.83% hits; in the data active = inhibition above about 50%
STEP block: blocks human striatal-enriched tyrosine phosphatase | P54829 | recombinant STEP, OMFP fluorogenic substrate, fluorescence | inhibition, % at 20 µM | 360,000 compounds, 0.25% hits | AID 588621;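 active = inhibition at 20 µM, scaled per plate between control wells, above about 37%, limit read from the data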
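Material: STEP (striatal-enriched tyrosine phosphatase) enzyme, cell-free; Compound dosing: 20 µM single dose in 1% DMSO; Technique: fluorescence read at 480 nm ex / 540 nm em; Times: reaction 20 min, ambient temperature; Medium: 50 mM Bis-Tris pH 6.0 with 2.5 mM DTT and 0.005% Tween 20; Also added: OMFP at 25 µM.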
LMPTP block: LMPTP (human) inhibition; P24666; recombinant LMPTP-A, OMFP fluorogenic substrate, fluorescence intensity; inhibition, % at 20 µM; 360,000 compounds, 0.22% hits;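 active = compounds that cut the enzyme signal by at least half of the control window in the single-dose screen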
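Material: LMPTP-A; amount: 0.625 nM enzyme; doses: single 20 µM dose; times: reaction 50 min, room temperature, dark; technique: fluorescence intensity of OMFP turnover product; benchmarks: no-enzyme and uninhibited controls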
Scp-1 inhibitor: inhibitors of human Scp-1 phosphatase; Q9GZU7; Recombinant Scp1, phosphopeptide, malachite green phosphate absorbance; inhibition, % at 20 µM; 340,000 compounds, 0.88% hits;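 active = inhibition above about 50% at 20 µM, limit read from the data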
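Incubation: 45 min enzyme reaction at room temperature / System: truncated SCP-1 phosphatase (76-261aa) / Reagent: Phospho 17-mer peptide substrate / Buffer or medium: Acidic Tris acetate buffer with magnesium and detergent / Signal: absorbance at 630 nm / Doses: one concentration, 20 µM, with 1.0% DMSO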
SUMO1 PPI mod: alters human SUMO1 binding to SIM partners | P63165 | SUMO1 binding to a labelled peptide, TR-FRET, 1 h | inhibition, % at 20 µM | 360,000 compounds, 0.33% hits | AID 602429; in the data active = inhibition above about 37%
Scp1 confirm: Scp-1 (human) inhibition, single-dose confirmed. shares compounds with Scp-1 inhibitor. recombinant SCP-1 catalytic domain, phosphate release, malachite green absorbance. inhibition, % at 20 µM. 2,500 compounds, 61% hits. AID 540281
Scp-1 MG ctr: colorimetric interference in Scp-1 counter-screen. shares compounds with Scp-1 inhibitor. Colorimetric interference counterscreen, malachite green absorbance 630 nm. apparent inhibition (interference), % at 20 µM. 2,500 tested, under 10 active. AID 540313;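 also: compounds added after enzyme reaction finished so only phosphate colour detection is probed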
Scp1 DSF: Scp-1 (human) binding by thermal shift; Recombinant SCP1, Sypro Orange thermal shift Tm; 1,500 compounds, 25% hits; thermal shift relative to vanadate control, % at 40 µM; shares compounds with Scp-1 inhibitor;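 active = substances whose mean melting-temperature shift, as a percentage of the reference inhibitor's shift, reaches about 5.3%, limit read from the data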
Of the large screens only hits and unclear results are named; the others gave an inactive call (follow-up assays come after a bar, where shown).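 The calls were made as follows, unless noted: active = inhibition of at least 30% at 20 µM; inactive = the rest.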

O=C(Nc1ccc2c(c1)OCO2)c1cc(C2CCCCN2C(=O)c2ccc(Cl)cc2)on1 (stereo not drawn)	none (no result: Scp-1 inhibitor)
COCP(=O)(c1ccccc1)c1ccccc1	none
CC(C)OCCOc1ccc2oc(-c3ccco3)cc(=O)c2c1	Scp-1 inhibitor 61 | Scp1 confirm 60 | Scp-1 MG ctr inactive | Scp1 DSF inactive
Cc1ccc(SCC(=O)Nc2ccc(-c3nnc(-c4ccco4)o3)cc2)cc1	Scp-1 inhibitor 70 | Scp1 confirm 77 | Scp-1 MG ctr inactive | Scp1 DSF inactive
Cc1ccccc1-c1ccnc2[nH]n(-c3ccccc3)c(=O)c12	none
COc1ccccc1OCC(=O)Nc1cc(NC(=O)COc2ccccc2OC)cc(C(=O)O)c1	none
O=C(COC(=O)c1ccco1)NCc1ccco1	none
O=C(N/N=C/c1ccc2ccccc2c1)c1ccc(COc2ccc3c(c2)CCC3)o1	Scp-1 inhibitor 101.8 | Scp1 confirm 70.9 | Scp-1 MG ctr inactive | Scp1 DSF inactive
CC(=O)NC1(NC(C)=O)CCN(C)CC1	none
CC(=O)c1ccc(NC(=S)NC(=O)c2c(Cl)c(C)nn2C)cc1	none
O=C(/C=C/[C@H]1O[C@@H](n2cnc3c(NC(=O)c4ccccc4)ncnc32)[C@H](O)[C@@H]1O)NCCCN1CCCC1=O	none (no result: Scp-1 inhibitor)
C[C@H](CO)N1C[C@H](C)[C@@H](CN(C)Cc2ccc(Cl)c(Cl)c2)Oc2c(NC(=O)c3ccncc3)cccc2C1=O	Scp-1 inhibitor 54.4 | Scp1 confirm inactive | Scp-1 MG ctr inactive
O=C(COc1ccc(Cl)cc1Cl)NCc1ccco1	none
COc1ccc(CNC(=O)C(OC(=O)c2ccco2)c2ccccc2F)cc1 (stereo not drawn)	Scp-1 inhibitor 57 | Scp1 confirm inactive | Scp-1 MG ctr inactive
CCOCCCNC(=O)C1CC(=O)N(CCc2ccccc2)C1 (stereo not drawn)	none
CCN1CCN(CCNC(=O)c2ccc(CS(=O)c3ccc(Br)cc3)o2)CC1 (stereo not drawn)	none
N#C/C(=C/c1ccc(-c2ccc(C(=O)O)c(Cl)c2)o1)C(=O)NCC1CCCO1 (stereo not drawn)	Scp-1 inhibitor 106 | Scp1 confirm 55 | Scp-1 MG ctr inactive | Scp1 DSF inactive
CC(=O)OCC1=C(C(=O)O)N2C(=O)C(NC(=O)C(C)Cn3nc(C)c(Cl)c3C)C2SC1 (stereo not drawn)	Scp-1 inhibitor 53 | Scp1 confirm 67 | Scp-1 MG ctr inactive | Scp1 DSF inactive
COc1nc(Nc2cccc([N+](=O)[O-])c2)nc(OC)n1	none
COc1cccc(/C=C2/SC(=O)N(C)C2=O)c1OCc1ccc(C(=O)O)cc1	none
O=C(Cn1ncc(Cl)c(Cl)c1=O)NC1CCS(=O)(=O)C1 (stereo not drawn)	Scp-1 inhibitor 87.6 | Scp1 confirm 69.2 | Scp-1 MG ctr inactive | Scp1 DSF inactive
COC(=O)C1=C(N)OC2=C(C(=O)CC(C)(C)C2)C1c1cc2c(cc1Cl)OCO2 (stereo not drawn)	none
COC(=O)CCC(=O)N1CCCC(N2CCN(c3cccc(C(F)(F)F)c3)CC2)C1 (stereo not drawn)	none
Cn1cnc(C(=O)N2CCN(C(=O)OC(C)(C)C)CC2)c1C(=O)N1CCN(C(=O)OC(C)(C)C)CC1	none
CNc1cccc(-c2ccccc2CO)n1	none (no result: Scp-1 inhibitor)
CS(=O)(=O)c1ccccc1-c1csc(N2CCC(C(N)=O)CC2)n1	none (no result: DNMT1 inh, STEP block, LMPTP block, SUMO1 PPI mod)
COc1ccc2c(C)cc(SCC(=O)Nc3cc(C(N)=O)cc(C(N)=O)c3)nc2c1	none
CC(CCc1ccccc1)NC(=O)CN1C(=O)NC2(CCCCC2C)C1=O (stereo not drawn)	none
CCc1ccc(C(C)NC(=O)Cn2cnc3c(=O)n(C)c(=O)n(C)c32)cc1 (stereo not drawn)	none | Scp1 confirm inactive | Scp-1 MG ctr inactive
CCCN(S(=O)(=O)c1ccc(OCC)cc1)S(=O)(=O)c1cccs1	none
Cc1csc2ncc(C(=O)N3CCCc4ccccc43)c(=O)n12	Scp-1 inhibitor 87 | Scp1 confirm inactive | Scp-1 MG ctr inactive
CC(C)NC(=O)c1cc2c(=O)n3ccccc3nc2s1	Scp-1 inhibitor 64 | Scp1 confirm inactive | Scp-1 MG ctr inactive
COc1ccc(Cl)cc1S(=O)(=O)N1CCC(C(=O)NCC2CCCO2)CC1 (stereo not drawn)	none
COc1ccc(OC)c(N=c2ssnc2Cl)c1	none
CON(C)S(=O)(=O)c1cccc(C(=O)Nc2ccc(S(=O)(=O)NC3=NCCCCC3)cc2)c1	none
NC(=NCc1ccccc1)NN=Cc1ccnc2ccccc12	none (no result: Scp-1 inhibitor)
Cc1ccc(C)c(N2CCN(S(=O)(=O)c3ccc4c(c3)NC(=O)CS4)CC2)c1	none
CCC(C(=O)OCC(=O)Nc1cccc(C(C)=O)c1)c1ccccc1 (stereo not drawn)	none
Cc1ccc(C(=O)NCCCNC(=O)COc2ccccc2Cl)cn1	Scp-1 inhibitor 58 | Scp1 confirm inactive | Scp-1 MG ctr inactive
Cc1cccc(Nc2n[nH]c(=S)s2)c1C	Scp-1 inhibitor 60 | Scp1 confirm inactive | Scp-1 MG ctr inactive
CCN(CC)CCCNc1ncnc2ccccc12	none
Cc1noc(C)c1NC(=O)N(C)C[C@H]1Oc2c(NC(=O)c3ccncc3)cccc2C(=O)N([C@H](C)CO)C[C@@H]1C	Scp-1 inhibitor 60.8 | Scp1 confirm inactive | Scp-1 MG ctr inactive
O=C1CCC(=O)c2ccc3c4c(ccc1c24)CC3	none
CCOc1cc(-c2c(C#N)c(N)nc3c2CCc2ccccc2-3)ccc1O	none
O=C(COC(=O)c1ccc(NS(=O)(=O)c2cccs2)cc1)Nc1nc2c(F)c(F)c(F)cc2s1	Scp-1 inhibitor 50.9 | Scp1 confirm 65.4 | Scp-1 MG ctr inactive | Scp1 DSF 26.3
Cc1ccc2nc3c(cc(C(=O)NCc4ccco4)c(=N)n3Cc3ccco3)c(=O)n2c1	Scp-1 inhibitor 68.6 | Scp1 confirm inactive | Scp-1 MG ctr inactive
O=C(Cc1cccc2ccccc12)NN1C(=O)CSC1=S	none
CC(C)NC(=O)Nc1ccc2c(c1)C(=O)N([C@H](C)CO)C[C@H](C)[C@@H](CN(C)C(=O)NC(C)C)O2	Scp-1 inhibitor 55.6 | Scp1 confirm inactive | Scp-1 MG ctr inactive
CCC1(C2C=COC=C2)NC(=O)NC1=O (stereo not drawn)	none (no result: Scp-1 inhibitor)
Cc1ccc(S(=O)(=O)N2CCN(C(=O)/C=C/c3ccco3)CC2)cc1	Scp-1 inhibitor 71 | Scp1 confirm 71 | Scp-1 MG ctr inactive | Scp1 DSF inactive
